The text below walks through data of ChEMBL document CHEMBL3352639, “Synthesis and biological evaluation of thienopyrimidine derivatives as GPR119 agonists” (Bioorg Med Chem Lett, 2014).

Broadly, the EC50 is the concentration that produces a half-maximal response. A low value points to an effect from little substance. The IC50 is the point on the concentration scale where inhibition reaches its midpoint. The low end stands for greater potency, the high end for weaker potency. A word on the inhibition: it is the percentage by which the read-out fell short of the control.

Series [1] concerns the target T1, Glucose-dependent insulinotropic receptor (Homo sapiens) (UniProt Q8TDV5).
T1 sequence (whole entry): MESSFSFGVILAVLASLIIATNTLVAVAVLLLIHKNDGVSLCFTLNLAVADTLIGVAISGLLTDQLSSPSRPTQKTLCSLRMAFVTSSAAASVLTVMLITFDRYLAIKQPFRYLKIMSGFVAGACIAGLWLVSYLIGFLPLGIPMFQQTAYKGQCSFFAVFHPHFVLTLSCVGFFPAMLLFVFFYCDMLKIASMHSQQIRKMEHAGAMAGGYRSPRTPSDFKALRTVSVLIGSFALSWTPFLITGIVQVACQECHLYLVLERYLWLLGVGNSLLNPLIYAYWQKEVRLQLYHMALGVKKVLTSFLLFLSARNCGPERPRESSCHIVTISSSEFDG
In words: Activation of human GPR119 expressed in CHO-K1 cells at 1 uM after 24 hrs by CRE-luciferase assay relative to GSK1292263. It is filed as functional, cell-based.

The target in series [2] is T2, Glucose-dependent insulinotropic receptor (Homo sapiens, UniProt Q8TDV5).
T2 sequence (Q8TDV5 whole entry): T1 sequence (whole entry)
In words: Agonist activity at human GPR119 expressed in CHO-K1 cells after 24 hrs by CRE-luciferase assay. The class given is functional, cell-based.

The nature of series [3]: Metabolic stability in rat liver microsomes assessed as compound remaining at 1 uM after 30 mins by LC/MS/MS analysis. It is filed as ADME. The following applies: read-out: Stability. Background: Liver microsomes are a subcellular fraction often used to study metabolism.
Series [4] is described as follows: Metabolic stability in human liver microsomes assessed as compound remaining at 1 uM after 30 mins by LC/MS/MS analysis. The following applies: read-out: Stability. The class given is ADME.
A further series has as its target Cytochrome P450 2E1 (Homo sapiens, UniProt P05181). Kind of series: Induction of CYP2E1 (unknown origin). It is filed as ADME.
The target of series [5] is T3, Cytochrome P450 2B6 (Homo sapiens, UniProt P20813).
T3 sequence (P20813 whole entry): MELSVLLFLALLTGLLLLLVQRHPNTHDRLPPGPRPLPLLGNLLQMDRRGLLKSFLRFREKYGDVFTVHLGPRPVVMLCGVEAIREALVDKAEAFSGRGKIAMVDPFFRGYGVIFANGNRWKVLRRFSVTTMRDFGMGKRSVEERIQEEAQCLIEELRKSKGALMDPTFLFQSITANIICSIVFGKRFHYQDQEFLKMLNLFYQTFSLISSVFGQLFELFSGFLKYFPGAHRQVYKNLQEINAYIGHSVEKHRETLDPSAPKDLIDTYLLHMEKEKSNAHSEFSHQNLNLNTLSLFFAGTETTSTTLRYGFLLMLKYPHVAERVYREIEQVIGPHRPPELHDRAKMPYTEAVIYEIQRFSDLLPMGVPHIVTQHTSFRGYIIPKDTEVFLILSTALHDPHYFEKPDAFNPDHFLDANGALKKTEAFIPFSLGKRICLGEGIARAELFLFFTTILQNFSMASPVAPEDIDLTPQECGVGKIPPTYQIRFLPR
Kind of series: Inhibition of CYP2B6 (unknown origin). The class given is ADME.

The target in series [6] is T3, Cytochrome P450 2B6. In words: Induction of CYP2B6 (unknown origin). The class given is ADME.
A further series deals with Cytochrome P450 2D6 (Homo sapiens, UniProt P10635). Kind of series: Inhibition of CYP2D6 (unknown origin). It is filed as ADME.
For series [7], the target named is T4, Cytochrome P450 1A2 (Homo sapiens, UniProt P05177).
T4 sequence (P05177 whole entry): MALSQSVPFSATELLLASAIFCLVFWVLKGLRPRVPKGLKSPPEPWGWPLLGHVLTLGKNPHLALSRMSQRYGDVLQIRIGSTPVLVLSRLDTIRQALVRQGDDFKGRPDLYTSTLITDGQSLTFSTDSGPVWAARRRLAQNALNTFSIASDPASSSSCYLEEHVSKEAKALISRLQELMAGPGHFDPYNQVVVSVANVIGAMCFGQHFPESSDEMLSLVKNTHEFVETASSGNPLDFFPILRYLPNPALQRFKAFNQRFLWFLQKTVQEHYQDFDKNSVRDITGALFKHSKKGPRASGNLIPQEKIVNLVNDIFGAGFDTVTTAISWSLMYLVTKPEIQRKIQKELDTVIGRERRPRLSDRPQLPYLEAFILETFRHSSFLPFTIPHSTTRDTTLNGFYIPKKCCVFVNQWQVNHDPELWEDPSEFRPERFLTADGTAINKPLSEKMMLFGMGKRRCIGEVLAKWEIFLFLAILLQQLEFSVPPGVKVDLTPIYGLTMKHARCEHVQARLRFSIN
Kind of series: Inhibition of CYP1A2 (unknown origin). It is filed as ADME.

A further series relates to Beta-TC6. Kind of series: Increase in glucose-stimulated insulin release in mouse BetaTC6 cells after 1 hr by ELISA. It is filed as functional, cell-based. The method in brief:
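GSIS was measured in the TC-6 pancreatic beta-cell line exposed to compound over 10 nM to 100 nM, with insulin secretion read under glucose stimulation.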

The target of another series is Cytochrome P450 2C19 (Homo sapiens, UniProt P33261). In words: Inhibition of CYP2C19 (unknown origin). The class given is ADME.
The target in series [8] is T5, Cytochrome P450 2C9 (Homo sapiens, UniProt P11712). Kind of series: Induction of CYP2C9 (unknown origin). It is filed as ADME.
Series [9] in a line: Cytotoxicity against chinese hamster CHOK1 cells. Conditions: Cricetulus griseus, CHO-K1. The class given is cell-based.
The next series relates to HFL1. Kind of series: Cytotoxicity against human HFL1 cells. It is filed as cell-based.
For series [10], the target named is T4, Cytochrome P450 1A2. Kind of series: Induction of CYP1A2 (unknown origin). The class given is ADME.
The target in another series is hERG (KCNH2) (Homo sapiens, UniProt Q12809). Kind of series: Inhibition of human ERG at 10 uM. Put shortly:
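hERG liability was assessed in a binding-assay format, reported as percent inhibition with the compound at 10 μM.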

Series [11] in a line: Cytotoxicity against mouse NIH/3T3 cells. The class given is cell-based. Conditions: NIH3T3.
A further series has as its system Mus musculus. In words: Antidiabetic activity in C57BL/6 mouse assessed as reduction in plasma glucose AUC at 15 mg/kg by OGTT. The class given is functional, organism-based. Also on record: dose 15 mg/kg. Put shortly: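 OGTT in normal mice, n = 7 per group. Plasma glucose was followed over the test, and efficacy was taken as the AUC of glucose concentration. Data are given as means ± SEM.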

For another series, the system named is L929. In words: Cytotoxicity against mouse L929 cells. The class given is cell-based.
The target of series [12] is T6, Cytochrome P450 3A4 (Homo sapiens, UniProt P08684). Kind of series: Inhibition of CYP3A4 (unknown origin). The class given is ADME.
In series [13] the target is T6, Cytochrome P450 3A4. In words: Induction of CYP3A4 (unknown origin). It is filed as ADME.
The target of series [14] is T5, Cytochrome P450 2C9. Kind of series: Inhibition of CYP2C9 (unknown origin). The class given is ADME.
The target in the next series is T7, Cytochrome P450 2A6 (Homo sapiens, UniProt P11509).
T7 sequence (P11509 whole entry): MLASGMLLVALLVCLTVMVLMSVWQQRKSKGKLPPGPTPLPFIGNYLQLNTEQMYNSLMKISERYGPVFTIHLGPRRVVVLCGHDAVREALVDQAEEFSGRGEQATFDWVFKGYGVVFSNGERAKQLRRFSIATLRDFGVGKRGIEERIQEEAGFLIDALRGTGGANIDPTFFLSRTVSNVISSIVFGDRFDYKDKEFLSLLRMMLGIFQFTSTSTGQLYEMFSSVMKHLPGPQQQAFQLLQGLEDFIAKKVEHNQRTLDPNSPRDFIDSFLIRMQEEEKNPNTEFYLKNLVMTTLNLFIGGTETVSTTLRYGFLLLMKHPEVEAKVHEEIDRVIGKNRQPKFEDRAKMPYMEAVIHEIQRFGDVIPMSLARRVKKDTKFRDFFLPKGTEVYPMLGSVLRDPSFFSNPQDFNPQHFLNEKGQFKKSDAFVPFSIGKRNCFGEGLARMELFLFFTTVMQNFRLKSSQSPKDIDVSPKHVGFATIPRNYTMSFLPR
Kind of series: Inhibition of CYP2A6 (unknown origin). The class given is ADME.

Each structure is given as a SMILES string. Active and inactive are the calls of the source. No cut-off for these calls is given here.

T6 sequence (P08684 whole entry): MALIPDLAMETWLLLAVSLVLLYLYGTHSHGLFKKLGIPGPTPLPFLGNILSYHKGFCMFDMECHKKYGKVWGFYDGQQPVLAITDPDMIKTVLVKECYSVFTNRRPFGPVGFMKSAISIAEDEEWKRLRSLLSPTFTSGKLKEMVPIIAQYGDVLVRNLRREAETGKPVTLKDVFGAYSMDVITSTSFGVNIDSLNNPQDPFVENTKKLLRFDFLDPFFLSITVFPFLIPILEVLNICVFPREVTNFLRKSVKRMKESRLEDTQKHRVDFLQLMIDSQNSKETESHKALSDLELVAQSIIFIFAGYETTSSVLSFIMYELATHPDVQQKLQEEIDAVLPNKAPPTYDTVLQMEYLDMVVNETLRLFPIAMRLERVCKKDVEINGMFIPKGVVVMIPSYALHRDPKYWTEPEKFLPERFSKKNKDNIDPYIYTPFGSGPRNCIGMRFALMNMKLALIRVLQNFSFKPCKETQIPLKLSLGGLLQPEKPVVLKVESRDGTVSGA
T5 sequence (P11712 whole entry): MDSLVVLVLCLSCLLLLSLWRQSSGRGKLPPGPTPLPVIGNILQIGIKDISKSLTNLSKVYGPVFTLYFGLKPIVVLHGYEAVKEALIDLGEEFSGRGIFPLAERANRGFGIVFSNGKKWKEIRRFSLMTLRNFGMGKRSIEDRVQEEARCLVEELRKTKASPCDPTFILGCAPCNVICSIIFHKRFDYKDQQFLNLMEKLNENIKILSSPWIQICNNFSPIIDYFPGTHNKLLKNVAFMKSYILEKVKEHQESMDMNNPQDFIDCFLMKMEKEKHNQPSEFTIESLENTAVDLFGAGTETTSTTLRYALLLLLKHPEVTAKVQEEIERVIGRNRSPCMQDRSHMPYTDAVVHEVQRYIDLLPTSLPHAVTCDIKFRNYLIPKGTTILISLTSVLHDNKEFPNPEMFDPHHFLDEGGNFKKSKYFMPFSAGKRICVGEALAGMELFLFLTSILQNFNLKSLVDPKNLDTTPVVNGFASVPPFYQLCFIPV
Sequence of hERG (KCNH2) (Q12809 whole entry): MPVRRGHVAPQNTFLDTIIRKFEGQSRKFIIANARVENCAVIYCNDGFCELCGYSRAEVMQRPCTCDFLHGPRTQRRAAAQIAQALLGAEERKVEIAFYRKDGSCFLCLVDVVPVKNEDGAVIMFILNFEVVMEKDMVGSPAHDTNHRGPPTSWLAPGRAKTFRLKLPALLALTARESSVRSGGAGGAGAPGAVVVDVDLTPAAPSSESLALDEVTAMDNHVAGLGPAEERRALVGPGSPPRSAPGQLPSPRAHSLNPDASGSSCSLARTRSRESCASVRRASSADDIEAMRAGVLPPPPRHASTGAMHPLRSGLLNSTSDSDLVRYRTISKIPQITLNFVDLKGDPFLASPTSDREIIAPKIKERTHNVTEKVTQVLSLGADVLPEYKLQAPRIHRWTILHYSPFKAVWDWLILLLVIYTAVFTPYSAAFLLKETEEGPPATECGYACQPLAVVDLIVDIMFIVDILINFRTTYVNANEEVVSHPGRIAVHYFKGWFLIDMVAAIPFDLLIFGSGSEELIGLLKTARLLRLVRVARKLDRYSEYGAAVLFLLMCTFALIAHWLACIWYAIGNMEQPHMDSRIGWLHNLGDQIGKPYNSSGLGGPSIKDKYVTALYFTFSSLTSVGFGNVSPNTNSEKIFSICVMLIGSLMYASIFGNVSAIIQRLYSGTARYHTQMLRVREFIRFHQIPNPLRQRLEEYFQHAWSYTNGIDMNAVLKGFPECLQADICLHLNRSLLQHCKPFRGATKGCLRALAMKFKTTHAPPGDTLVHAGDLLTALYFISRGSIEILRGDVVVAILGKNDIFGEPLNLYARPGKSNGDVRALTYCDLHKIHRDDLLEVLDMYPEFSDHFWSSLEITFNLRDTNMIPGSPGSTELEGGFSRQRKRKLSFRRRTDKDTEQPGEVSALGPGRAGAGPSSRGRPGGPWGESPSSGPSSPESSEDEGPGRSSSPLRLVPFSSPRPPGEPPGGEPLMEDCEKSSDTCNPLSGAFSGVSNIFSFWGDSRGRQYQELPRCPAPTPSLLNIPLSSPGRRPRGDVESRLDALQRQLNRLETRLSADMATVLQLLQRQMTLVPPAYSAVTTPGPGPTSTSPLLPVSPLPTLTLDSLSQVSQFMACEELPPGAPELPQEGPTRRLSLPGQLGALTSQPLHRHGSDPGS
Sequence of Cytochrome P450 2C19 (P33261 whole entry): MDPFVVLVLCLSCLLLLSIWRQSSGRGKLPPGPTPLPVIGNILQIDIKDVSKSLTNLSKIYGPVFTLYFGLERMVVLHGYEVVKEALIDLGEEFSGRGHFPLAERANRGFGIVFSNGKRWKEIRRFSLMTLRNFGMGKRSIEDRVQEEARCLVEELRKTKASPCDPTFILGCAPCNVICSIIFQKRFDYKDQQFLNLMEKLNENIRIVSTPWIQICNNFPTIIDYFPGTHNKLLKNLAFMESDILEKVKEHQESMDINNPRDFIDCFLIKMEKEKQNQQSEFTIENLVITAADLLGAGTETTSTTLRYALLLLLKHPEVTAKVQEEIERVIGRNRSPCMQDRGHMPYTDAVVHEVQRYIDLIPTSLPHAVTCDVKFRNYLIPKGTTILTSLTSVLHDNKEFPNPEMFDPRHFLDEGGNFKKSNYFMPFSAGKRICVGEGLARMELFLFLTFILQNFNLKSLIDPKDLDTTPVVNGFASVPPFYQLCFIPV
Sequence of Cytochrome P450 2E1 (P05181 whole entry): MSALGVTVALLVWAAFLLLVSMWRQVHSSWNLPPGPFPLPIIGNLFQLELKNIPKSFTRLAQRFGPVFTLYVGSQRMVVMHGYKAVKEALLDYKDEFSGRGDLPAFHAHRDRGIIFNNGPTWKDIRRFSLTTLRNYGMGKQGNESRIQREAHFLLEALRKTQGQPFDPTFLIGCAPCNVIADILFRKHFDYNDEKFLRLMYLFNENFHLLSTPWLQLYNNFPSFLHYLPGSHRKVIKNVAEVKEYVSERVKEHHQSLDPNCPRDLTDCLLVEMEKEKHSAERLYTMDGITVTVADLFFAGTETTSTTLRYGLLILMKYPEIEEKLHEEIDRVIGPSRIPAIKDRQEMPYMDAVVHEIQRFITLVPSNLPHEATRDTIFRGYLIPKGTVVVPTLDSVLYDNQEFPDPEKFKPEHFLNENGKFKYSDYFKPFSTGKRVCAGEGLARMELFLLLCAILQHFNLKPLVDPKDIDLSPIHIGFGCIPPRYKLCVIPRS
Sequence of Cytochrome P450 2D6 (P10635 whole entry): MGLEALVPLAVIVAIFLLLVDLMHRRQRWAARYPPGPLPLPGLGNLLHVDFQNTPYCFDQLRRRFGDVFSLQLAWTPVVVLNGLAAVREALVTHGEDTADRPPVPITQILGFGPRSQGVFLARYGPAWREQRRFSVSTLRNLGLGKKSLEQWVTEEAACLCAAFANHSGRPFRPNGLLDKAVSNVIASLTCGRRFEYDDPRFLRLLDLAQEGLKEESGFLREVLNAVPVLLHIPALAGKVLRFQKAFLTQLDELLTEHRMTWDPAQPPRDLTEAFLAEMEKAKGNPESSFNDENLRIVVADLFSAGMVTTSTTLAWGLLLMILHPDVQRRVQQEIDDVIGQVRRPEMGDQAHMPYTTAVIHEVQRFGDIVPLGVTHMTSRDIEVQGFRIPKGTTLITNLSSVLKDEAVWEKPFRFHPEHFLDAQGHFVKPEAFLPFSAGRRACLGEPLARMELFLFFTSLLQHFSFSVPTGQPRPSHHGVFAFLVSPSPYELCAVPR

`CCN(c1ncnc2cc(-c3ccc(S(C)(=O)=O)cc3F)sc12)C1CCN(C(=O)OC(C)(C)C)CC1` came in with an Activity in [1] of 45%.

In the case of `CCc1cnc(N2CCC(Nc3ncnc4cc(-c5ccc(S(C)(=O)=O)cc5)sc34)CC2)nc1`, the Activity in series [1] is 49%.

Regarding `CN(c1ncnc2cc(-c3ccc(S(C)(=O)=O)cc3F)sc12)C1CCN(C(=O)OC2(C)CC2)CC1`, the Activity in series [1] worked out at 105%. In [2], this compound displayed an EC50 of 26 nM.

In series [1], `CN(c1ncnc2cc(-c3ccc(S(C)(=O)=O)cc3F)sc12)C1CCN(C(=O)C2CC2)CC1` registered an Activity of 65%.

In series [1], `CC(C)S(=O)(=O)N1CCC(N(C)c2ncnc3cc(-c4ccc(S(C)(=O)=O)cc4)sc23)CC1` came in with an Activity of 70%. This compound also gave an EC50 in series [2] of 1200 nM.

Compound `CCc1cnc(N2CCC(Oc3ncnc4cc(-c5ccc(S(C)(=O)=O)cc5)sc34)CC2)nc1` displayed an Activity in series [1] of 75%. The compound also came in with an EC50 in [2] of 240 nM.

With `CN(c1ncnc2cc(-c3ccc(S(C)(=O)=O)cc3)sc12)C1CCN(C(=O)C2CC2)CC1`, the Activity in [1] stood at 72%. Moreover, the EC50 in series [2] was 173 nM.

`CC(C)NC(=O)N1CCC(N(C)c2ncnc3cc(-c4ccc(S(C)(=O)=O)cc4)sc23)CC1` displayed an Activity in series [1] of 49%.

`CC(C)(C)OC(=O)N1CCC(Oc2ncnc3cc(-c4ccc(S(C)(=O)=O)cc4)sc23)CC1` showed an Activity in series [1] of 64%. This compound also came in with an EC50 in [2] of 100 nM.

In the case of `CN(c1ncnc2cc(-c3ccc(S(C)(=O)=O)cc3F)sc12)C1CCN(C(=O)OC(C)(C)C)CC1`, the remaining at 0.5 h, 1 µM in [3] and in series [4] was greater than 95% in each case. The Activity entry is “Not Active” on Cytochrome P450 2E1; “Not Active” on Cytochrome P450 2B6 [6]; “Dose-dependent effect” in the series on Beta-TC6; “Not Active” at Cytochrome P450 2C9 [8]; 94% in [1]; “Not Active” at Cytochrome P450 1A2 [10]. Further, the Activity result on Cytochrome P450 3A4 [13] is “Not Active”. Further, the “inhibition (INH)” value at Cytochrome P450 2B6 [5], on Cytochrome P450 2D6, at Cytochrome P450 1A2 [7], at Cytochrome P450 2C19, against Cytochrome P450 3A4 [12] and against Cytochrome P450 2A6 was “Not Active” in each case. The IC50 is 53400 nM in [9]; greater than 100000 nM in the series with HFL1; 49800 nM in [11]; 65800 nM in the series with L929; 76800 nM at Cytochrome P450 2C9 [14]. At hERG (KCNH2), this compound yielded an inhibition at 10 µM of 13%. The outcome with Mus musculus was Active. Moreover, the EC50 in series [2] worked out at 3 nM.

With `CC(C)OC(=O)N1CCC(N(C)c2ncnc3cc(-c4ccc(S(C)(=O)=O)cc4)sc23)CC1`, the Activity in series [1] is 67%. In series [2], this compound came in with an EC50 of 82 nM.
